Consider four compounds from ChEMBL document CHEMBL1777792, “Synthesis and evaluation of indole-based new scaffolds for antimicrobial activities--identification of promising candidates” (Bioorg Med Chem Lett, 2011).

Assay [1] deals with Candida albicans. The assay is described as follows: Antifungal activity against Candida albicans in yeast extract-peptone-glucose medium at 450 ug/ml after 48 hrs by disc diffusion assay. In kind it is functional. The note with it: read-out: DIZ. The method in brief: (§1)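 C. albicans cells at a set number were spread on YEPD agar, either plain or containing the cell-wall disruptant named in the line (SDS, Congo red or calcofluor white). Compound solution, or the reference solvent as control, was spotted onto 0.5 cm discs placed on the lawn. Plates were incubated at 30 °C and the inhibition zone diameter was measured.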
Background: A growth-free zone around the sample is the usual read-out of agar diffusion tests.

Assay [2] deals with Candida albicans. The assay is described as follows: Antifungal activity against Candida albicans in yeast extract-peptone-glucose medium at 450 ug/ml after 48 hrs by disc diffusion assay in presence of 0.01% of sodium dodecylsulphate. In kind it is functional. The note with it: read-out: DIZ. Put shortly:
as §1

The subject of assay [3] is Candida albicans. Kind of assay: Antifungal activity against Candida albicans in yeast extract-peptone-glucose medium at 450 ug/ml after 48 hrs by disc diffusion assay in presence of […]. In kind it is functional. Put shortly: (§2)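 This is a C. albicans disc diffusion on YEPD agar containing rhodamine 6G, a substrate of the Cdr1p/Cdr2p ATP-dependent efflux pumps, to test for enhanced R6G toxicity. A set number of cells was spread, and 0.5 cm discs were spotted with compound solution or reference solvent. Plates were incubated at 30 °C and the zone diameter was measured.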

Assay [4] has as its system Escherichia coli. The assay is described as follows: Antibacterial activity against Escherichia coli harboring ampicillin-resistance gene encoding plasmid at 450 ug/ml after 24 hrs by disc diffusion assay. The following applies: read-out: DIZ. In kind it is functional. Put shortly:
(§3)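 Disc diffusion used an E. coli strain carrying a plasmid that encodes an ampicillin-resistance gene. Inhibition zone diameters were recorded and compared against the corresponding solvent controls.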

The subject of assay [5] is Candida albicans. Kind of assay: Antifungal activity against Candida albicans in yeast extract-peptone-glucose medium at 450 ug/ml after 48 hrs by disc diffusion assay in presence of 150 ug/ml of congo red. In kind it is functional. Put shortly: as §1
For assay [6], the system named is Candida albicans. The assay is described as follows: Antifungal activity against Candida albicans in yeast extract-peptone-glucose medium at 450 ug/ml after 48 hrs by disc diffusion assay in presence of 100 ug/ml of calcofluor white. In kind it is functional. The method in brief:
as §1

For assay [7], the system named is Candida albicans. The assay is described as follows: Antifungal activity against Candida albicans in synthetic dextrose minimal medium after 48 hrs by ELISA based serial dilution method. Background: An ELISA detects its analyte on a solid surface through an enzyme-linked reagent.
Assay [8] has as its system Candida albicans. Kind of assay: Antifungal activity against Candida albicans in yeast extract-peptone-glucose medium at 375 ug/ml after 48 hrs by disc diffusion assay in presence of 100 ug/ml of calcofluor white. In kind it is functional. The method in brief:
as §1

For assay [9], the system named is Candida albicans. The assay is described as follows: Antifungal activity against Candida albicans in yeast extract-peptone-glucose medium at 375 ug/ml after 48 hrs by disc diffusion assay. In kind it is functional. The following applies: read-out: DIZ. The method in brief: as §1
Assay [10] has as its system Candida albicans. The assay is described as follows: Antifungal activity against Candida albicans in yeast extract-peptone-glucose medium at 375 ug/ml after 48 hrs by disc diffusion assay in presence of 0.01% of sodium dodecylsulphate. In kind it is functional. The note with it: read-out: DIZ. The method in brief:
as §1

For assay [11], the system named is Candida albicans. Kind of assay: Antifungal activity against Candida albicans in yeast extract-peptone-glucose medium at 375 ug/ml after 48 hrs by disc diffusion assay in presence of 150 ug/ml of congo red. In kind it is functional. The method in brief:
as §1

For assay [12], the system named is Candida albicans. The assay is described as follows: Antifungal activity against Candida albicans in yeast extract-peptone-glucose medium at 375 ug/ml after 48 hrs by disc diffusion assay in presence of rhodamine 6G.
Assay [13] relates to Escherichia coli. Kind of assay: Antibacterial activity against Escherichia coli harboring ampicillin-resistance gene encoding plasmid at 375 ug/ml after 24 hrs by disc diffusion assay. In kind it is functional. The following applies: read-out: DIZ. Put shortly: as §3
Assay [14] relates to Escherichia coli. The assay is described as follows: Antibacterial activity against Escherichia coli harboring ampicillin-resistance gene encoding plasmid at 238 ug/ml after 24 hrs by disc diffusion assay. In kind it is functional. The note with it: read-out: DIZ. Put shortly: as §3
Assay [15] deals with Candida albicans. Kind of assay: Antifungal activity against Candida albicans in yeast extract-peptone-glucose medium at 238 ug/ml after 48 hrs by disc diffusion assay in presence of […]. In kind it is functional. Put shortly: as §2
Assay [16] deals with Candida albicans. Kind of assay: Antifungal activity against Candida albicans in yeast extract-peptone-glucose medium at 238 ug/ml after 48 hrs by disc diffusion assay. In kind it is functional. The following applies: read-out: DIZ. Put shortly: as §1
The subject of assay [17] is Candida albicans. Kind of assay: Antifungal activity against Candida albicans in yeast extract-peptone-glucose medium at 238 ug/ml after 48 hrs by disc diffusion assay in presence of 150 ug/ml of congo red. In kind it is functional. Put shortly:
as §1

Assay [18] relates to Candida albicans. The assay is described as follows: Antifungal activity against Candida albicans in yeast extract-peptone-glucose medium at 238 ug/ml after 48 hrs by disc diffusion assay in presence of 0.01% of sodium dodecylsulphate. In kind it is functional. The following applies: read-out: DIZ. Put shortly:
as §1

Assay [19] concerns Candida albicans. The assay is described as follows: Antifungal activity against Candida albicans in yeast extract-peptone-glucose medium at 545 ug/ml after 48 hrs by disc diffusion assay. In kind it is functional. The following applies: read-out: DIZ. The method in brief:
as §1

The subject of assay [20] is Candida albicans. Kind of assay: Antifungal activity against Candida albicans in yeast extract-peptone-glucose medium at 545 ug/ml after 48 hrs by disc diffusion assay in presence of 150 ug/ml of congo red. In kind it is functional. The method in brief:
(§4)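 C. albicans cells were spread at a set number over YEPD agar containing the additive named in the line. Discs 0.5 cm across were placed on the lawn and spotted with test compound solution or reference solvent. Plates were incubated at 30 °C. The inhibition zone diameter was measured in mm and compared with the solvent-control disc.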

Assay [21] deals with Escherichia coli. Kind of assay: Antibacterial activity against Escherichia coli harboring ampicillin-resistance gene encoding plasmid at 545 ug/ml after 24 hrs by disc diffusion assay. In kind it is functional. The note with it: read-out: DIZ. The method in brief:
as §3

In assay [22] the test system is Candida albicans. The assay is described as follows: Antifungal activity against Candida albicans in yeast extract-peptone-glucose medium at 545 ug/ml after 48 hrs by disc diffusion assay in presence of 100 ug/ml of calcofluor white. In kind it is functional. The method in brief:
as §4

The subject of assay [23] is Candida albicans. The assay is described as follows: Antifungal activity against Candida albicans in yeast extract-peptone-glucose medium at 545 ug/ml after 48 hrs by disc diffusion assay in presence of 150 ug/ml of rhodamine 6G. In kind it is functional. Put shortly:
as §4

Assay [24] deals with Candida albicans. Kind of assay: Antifungal activity against Candida albicans in yeast extract-peptone-glucose medium at 545 ug/ml after 48 hrs by disc diffusion assay in presence of 0.01% of sodium dodecylsulphate. In kind it is functional. The following applies: read-out: DIZ. The method in brief: as §1

As a reminder, the IC50 is the concentration at which inhibition is half-maximal. A higher IC50 goes with a need for much substance.

As to `O=C(C(=O)N1CCCCC1)c1cn(CCCCCn2cc(C(=O)C(=O)N3CCCCC3)c3ccccc32)c2ccccc12`, the zone of inhibition at 450 µg/mL worked out at 6 mm in the assay on Candida albicans [1], 6.5 mm in the assay on Candida albicans [2] and 8.5 mm in the assay on Escherichia coli [4]. Besides, the “diameter of the inhibition zone (DIZ)” value in the assay with Candida albicans [3] is 6.5 mm; with Candida albicans [5] it was 7 mm; with Candida albicans [6], 6.5 mm.
`O=C(C(=O)N1CCOCC1)c1cn(CCCCCn2cc(C(=O)C(=O)N3CCOCC3)c3ccccc32)c2ccccc12` came in with a half-maximal inhibitory concentration (IC50) in the assay with Candida albicans [7] of 340 µM. For the same compound, the entries for the “diameter of the inhibition zone (DIZ)” value with Candida albicans [8], with Candida albicans [11] and in the assay on Candida albicans [12] were 7.5 mm, 7 mm and 8 mm, respectively. Also, the zone of inhibition at 375 µg/mL in the assay on Candida albicans [9] turned out to be 7.5 mm; with Candida albicans [10], 7 mm; in the assay with Escherichia coli [13], 8.5 mm.
Regarding `O=C(C(=O)N1CCCCC1)c1cn(CCCCCCn2cc(C(=O)C(=O)N3CCCCC3)c3ccccc32)c2ccccc12`, the zone of inhibition at 238 µg/mL with Escherichia coli [14] was found to be 7.5 mm; in the assay on Candida albicans [16] it was 6.5 mm; with Candida albicans [18], 6.5 mm. Further, the “diameter of the inhibition zone (DIZ)” value in the assay on Candida albicans [15] is 5.5 mm; in the assay with Candida albicans [17], 6 mm.
Take `O=C(C(=O)N1CCCC1)c1cn(CCCCCCn2cc(C(=O)C(=O)N3CCCC3)c3ccccc32)c2ccccc12`: the figures for the zone of inhibition at 545 µg/mL in the assay with Candida albicans [19], with Escherichia coli [21] and in the assay on Candida albicans [24] were 14.5 mm, 11.5 mm and 15.5 mm, respectively. The “diameter of the inhibition zone (DIZ)” value with Candida albicans [20] is 10.5 mm; in the assay with Candida albicans [22] it was 11 mm; in the assay on Candida albicans [23], 12.5 mm.
